Assay results as given in ChEMBL document CHEMBL1158424, “Design, synthesis and biological investigation of certain pyrazole-3-carboxylic acid derivatives as novel carriers for nitric oxide” (Bioorg Med Chem, 2009).
In brackets after ≈: the same amount, converted by molar mass. Activity calls are given as the source filed them. The rule behind the calls is not given here.

System: Pseudomonas aeruginosa
Experiment: Antibacterial activity against Pseudomonas aeruginosa after 24 hrs by agar cup diffusion method
Assay type: functional
Details: not given
How it was run: (§1)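 Nutrient agar seeded with culture, poured 3–4 mm; six 10 mm cups per plate, one as DMF solvent control. Compounds dissolved in DMF (stock 1 mg/mL), two-fold serial dilutions 32–512 µg/mL, 0.1 mL per cup. Incubation 24 h at 37 °C; inhibition zone diameter read in mm. MIC taken as intercept of log concentration versus zone diameter plot; ciprofloxacin reference.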

Row | Compound | MIC [µg/mL]
1 | O=C(c1ccccc1)c1c(C(=O)N2CCN(C(=O)CO[N+](=O)[O-])CC2)nn(-c2ccccc2)c1-c1ccccc1 | 93.3 (≈ 173 µM)
2 | O=C(c1ccccc1)c1c(C(=O)N2CCNCC2)nn(-c2ccccc2)c1-c1ccccc1 | 84.5 (≈ 194 µM)
3 | COc1ccc(NC(=O)c2nn(-c3ccccc3)c(-c3ccccc3)c2C(=O)c2ccccc2)cc1 | 22.9 (≈ 48.4 µM)

Continued by falling MIC, values first:

Row | MIC [µg/mL] | Compound
4 | 13.6 (≈ 27.1 µM) | O=C(O)c1ccc(NC(=O)c2nn(-c3ccccc3)c(-c3ccccc3)c2/C(=N/O)c2ccccc2)cc1
5 | 11.3 (≈ 24.7 µM) | O=C(OCCO[N+](=O)[O-])c1nn(-c2ccccc2)c(-c2ccccc2)c1C(=O)c1ccccc1

System: not listed separately
Experiment: Nitric oxide release in phosphate buffer at pH 7.4 after 1 hr by Griess diazotization reaction method in presence of L-cysteine
Parameters: concentration or dose not given beside the values
Details: not given
How it was run: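 Incubation in pH 7.4 phosphate buffer with L-cysteine for 1 h at 37 °C. Then 1 mL of mixture treated with Griess reagent (sulfanilamide, N-naphthylethylenediamine, phosphoric acid); absorbance read at 540 nm after 25 min. Nitrite quantified against sodium nitrite standard curve; % release = found/theoretical NO × 100.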

Row | Compound | Activity [%]
6 | O=C(c1ccccc1)c1c(C(=O)N2CCN(C(=O)CO[N+](=O)[O-])CC2)nn(-c2ccccc2)c1-c1ccccc1 | 13.8
7 | O=C(OCCO[N+](=O)[O-])c1nn(-c2ccccc2)c(-c2ccccc2)c1C(=O)c1ccccc1 | 7.1
8 | O=C(O)c1ccc(NC(=O)c2nn(-c3ccccc3)c(-c3ccccc3)c2/C(=N/O)c2ccccc2)cc1 | 9.3

System: Escherichia coli
Experiment: Antibacterial activity against Escherichia coli C-600 after 24 hrs by agar cup diffusion method
Assay type: functional
Details: C-600, 24 h
How it was run: as §1

Row | Compound | MIC [µg/mL]
9 | O=C(c1ccccc1)c1c(C(=O)N2CCN(C(=O)CO[N+](=O)[O-])CC2)nn(-c2ccccc2)c1-c1ccccc1 | 64 (≈ 119 µM)
10 | O=C(c1ccccc1)c1c(C(=O)N2CCNCC2)nn(-c2ccccc2)c1-c1ccccc1 | 1.92 (≈ 4.4 µM)
11 | COc1ccc(NC(=O)c2nn(-c3ccccc3)c(-c3ccccc3)c2C(=O)c2ccccc2)cc1 | 4.5 (≈ 9.5 µM)

More lines, now with the values ahead:

Row | MIC [µg/mL] | Compound
12 | 2.8 (≈ 5.57 µM) | O=C(O)c1ccc(NC(=O)c2nn(-c3ccccc3)c(-c3ccccc3)c2/C(=N/O)c2ccccc2)cc1
13 | 15.3 (≈ 33.4 µM) | O=C(OCCO[N+](=O)[O-])c1nn(-c2ccccc2)c(-c2ccccc2)c1C(=O)c1ccccc1

System: Bacillus subtilis
Experiment: Antibacterial activity against Bacillus subtilis after 24 hrs by agar cup diffusion method
Assay type: functional
Details: not given
How it was run: as §1

Row | Compound | MIC [µg/mL]
14 | O=C(c1ccccc1)c1c(C(=O)N2CCN(C(=O)CO[N+](=O)[O-])CC2)nn(-c2ccccc2)c1-c1ccccc1 | 2.45 (≈ 4.54 µM)
15 | O=C(c1ccccc1)c1c(C(=O)N2CCNCC2)nn(-c2ccccc2)c1-c1ccccc1 | 2.18 (≈ 4.99 µM)
16 | COc1ccc(NC(=O)c2nn(-c3ccccc3)c(-c3ccccc3)c2C(=O)c2ccccc2)cc1 | 43.8 (≈ 92.5 µM)

The next lines start with the values.

Row | MIC [µg/mL] | Compound
17 | 29.5 (≈ 58.7 µM) | O=C(O)c1ccc(NC(=O)c2nn(-c3ccccc3)c(-c3ccccc3)c2/C(=N/O)c2ccccc2)cc1
18 | 21.7 (≈ 47.4 µM) | O=C(OCCO[N+](=O)[O-])c1nn(-c2ccccc2)c(-c2ccccc2)c1C(=O)c1ccccc1

System: Staphylococcus aureus
Experiment: Antibacterial activity against Staphylococcus aureus NCTC 6571 after 24 hrs by agar cup diffusion method
Assay type: functional
Details: not given
How it was run: as §1

Row | MIC | Compound
19 | inactive | O=C(c1ccccc1)c1c(C(=O)N2CCN(C(=O)CO[N+](=O)[O-])CC2)nn(-c2ccccc2)c1-c1ccccc1
20 | inactive | O=C(c1ccccc1)c1c(C(=O)N2CCNCC2)nn(-c2ccccc2)c1-c1ccccc1
21 | inactive | O=C(OCCO[N+](=O)[O-])c1nn(-c2ccccc2)c(-c2ccccc2)c1C(=O)c1ccccc1
22 | inactive | COc1ccc(NC(=O)c2nn(-c3ccccc3)c(-c3ccccc3)c2C(=O)c2ccccc2)cc1

Same assay, conditions: NCTC 6571, 24 h

Row | MIC [µg/mL] | Compound
23 | 50.5 (≈ 100 µM) | O=C(O)c1ccc(NC(=O)c2nn(-c3ccccc3)c(-c3ccccc3)c2/C(=N/O)c2ccccc2)cc1

System: Rattus norvegicus
Experiment: Antiinflammatory activity in albino rat assessed as inhibition of carrageenan-induced paw edema at 100 mg/kg, po administered 30 mins prior to carrageenan challenge measured after 1 hr
Assay type: functional
Details: not given
How it was run: (§2)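 Male albino rats, 140–150 g, groups of 5, acclimatized 3 days, water only on the last day. Oral dosing in carboxymethylcellulose vehicle 30 min before subplantar 1% carrageenan (0.1 mL) into one hind paw; contralateral paw given saline. Paw thickness by digital plethysmometer at 0–5 h. Percent inhibition from difference between paws, treated versus vehicle control; indomethacin reference; mean ± SEM.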

Row | Compound | inhibition in vivo at 100 mg/kg [%]
24 | O=C(c1ccccc1)c1c(C(=O)N2CCN(C(=O)CO[N+](=O)[O-])CC2)nn(-c2ccccc2)c1-c1ccccc1 | 45.5
25 | O=C(c1ccccc1)c1c(C(=O)N2CCNCC2)nn(-c2ccccc2)c1-c1ccccc1 | 35
26 | O=C(OCCO[N+](=O)[O-])c1nn(-c2ccccc2)c(-c2ccccc2)c1C(=O)c1ccccc1 | 29.1
27 | O=C(O)c1ccc(NC(=O)c2nn(-c3ccccc3)c(-c3ccccc3)c2/C(=N/O)c2ccccc2)cc1 | 45.5
28 | COc1ccc(NC(=O)c2nn(-c3ccccc3)c(-c3ccccc3)c2C(=O)c2ccccc2)cc1 | 40

System: Rattus norvegicus
Experiment: Antiinflammatory activity in albino rat assessed as inhibition of carrageenan-induced paw edema at 100 mg/kg, po administered 30 mins prior to carrageenan challenge measured after 2 hrs
Assay type: functional
Details: not given
How it was run: as §2

Row | Compound | inhibition in vivo at 100 mg/kg [%]
29 | O=C(c1ccccc1)c1c(C(=O)N2CCN(C(=O)CO[N+](=O)[O-])CC2)nn(-c2ccccc2)c1-c1ccccc1 | 30
30 | O=C(c1ccccc1)c1c(C(=O)N2CCNCC2)nn(-c2ccccc2)c1-c1ccccc1 | 41.7
31 | O=C(OCCO[N+](=O)[O-])c1nn(-c2ccccc2)c(-c2ccccc2)c1C(=O)c1ccccc1 | 35
32 | O=C(O)c1ccc(NC(=O)c2nn(-c3ccccc3)c(-c3ccccc3)c2/C(=N/O)c2ccccc2)cc1 | 45
33 | COc1ccc(NC(=O)c2nn(-c3ccccc3)c(-c3ccccc3)c2C(=O)c2ccccc2)cc1 | 42.5

System: Rattus norvegicus
Experiment: Antiinflammatory activity in albino rat assessed as inhibition of carrageenan-induced paw edema at 100 mg/kg, po administered 30 mins prior to carrageenan challenge measured after 3 hrs
Assay type: functional
Details: not given
How it was run: as §2

Row | Compound | inhibition in vivo at 100 mg/kg [%]
34 | O=C(c1ccccc1)c1c(C(=O)N2CCN(C(=O)CO[N+](=O)[O-])CC2)nn(-c2ccccc2)c1-c1ccccc1 | 43
35 | O=C(c1ccccc1)c1c(C(=O)N2CCNCC2)nn(-c2ccccc2)c1-c1ccccc1 | 28.6
36 | O=C(OCCO[N+](=O)[O-])c1nn(-c2ccccc2)c(-c2ccccc2)c1C(=O)c1ccccc1 | 47.6
37 | O=C(O)c1ccc(NC(=O)c2nn(-c3ccccc3)c(-c3ccccc3)c2/C(=N/O)c2ccccc2)cc1 | 47.6
38 | COc1ccc(NC(=O)c2nn(-c3ccccc3)c(-c3ccccc3)c2C(=O)c2ccccc2)cc1 | 28.3

System: Rattus norvegicus
Experiment: Antiinflammatory activity in albino rat assessed as inhibition of carrageenan-induced paw edema at 100 mg/kg, po administered 30 mins prior to carrageenan challenge measured after 4 hrs
Assay type: functional
Details: not given
How it was run: as §2

Row | Compound | inhibition in vivo at 100 mg/kg [%]
39 | O=C(c1ccccc1)c1c(C(=O)N2CCN(C(=O)CO[N+](=O)[O-])CC2)nn(-c2ccccc2)c1-c1ccccc1 | 45.6
40 | O=C(c1ccccc1)c1c(C(=O)N2CCNCC2)nn(-c2ccccc2)c1-c1ccccc1 | 51.5
41 | O=C(OCCO[N+](=O)[O-])c1nn(-c2ccccc2)c(-c2ccccc2)c1C(=O)c1ccccc1 | 58.8
42 | O=C(O)c1ccc(NC(=O)c2nn(-c3ccccc3)c(-c3ccccc3)c2/C(=N/O)c2ccccc2)cc1 | 61.8
43 | COc1ccc(NC(=O)c2nn(-c3ccccc3)c(-c3ccccc3)c2C(=O)c2ccccc2)cc1 | 43

System: Rattus norvegicus
Experiment: Antiinflammatory activity in albino rat assessed as inhibition of carrageenan-induced paw edema at 100 mg/kg, po administered 30 mins prior to carrageenan challenge measured after 5 hrs
Assay type: functional
Details: not given
How it was run: as §2

Row | Compound | inhibition in vivo at 100 mg/kg [%]
44 | O=C(c1ccccc1)c1c(C(=O)N2CCN(C(=O)CO[N+](=O)[O-])CC2)nn(-c2ccccc2)c1-c1ccccc1 | 68.1
45 | O=C(c1ccccc1)c1c(C(=O)N2CCNCC2)nn(-c2ccccc2)c1-c1ccccc1 | 66.7
46 | O=C(OCCO[N+](=O)[O-])c1nn(-c2ccccc2)c(-c2ccccc2)c1C(=O)c1ccccc1 | 71
47 | O=C(O)c1ccc(NC(=O)c2nn(-c3ccccc3)c(-c3ccccc3)c2/C(=N/O)c2ccccc2)cc1 | 81.2
48 | COc1ccc(NC(=O)c2nn(-c3ccccc3)c(-c3ccccc3)c2C(=O)c2ccccc2)cc1 | 52.9

System: Rattus norvegicus
Experiment: Gastrointestinal toxicity in albino rat assessed as ulcer index at 100 mg/kg, po
Assay type: organism-based
Parameters: dose 100 mg/kg, route oral
Details: in vivo
How it was run: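 Rats from the paw edema study killed by ether overdose; stomachs removed, opened and examined for visible lesions. Each lesion scored 0–5 by length (0 none, 1 petechiae, 2 <1 mm, 3 1–2 mm, 4 2–4 mm, 5 >4 mm erosions). Scores summed per rat; group ulcer index is the mean lesion score.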

Row | Compound | UI
49 | O=C(c1ccccc1)c1c(C(=O)N2CCN(C(=O)CO[N+](=O)[O-])CC2)nn(-c2ccccc2)c1-c1ccccc1 | 5.5
50 | O=C(c1ccccc1)c1c(C(=O)N2CCNCC2)nn(-c2ccccc2)c1-c1ccccc1 | 23
51 | O=C(OCCO[N+](=O)[O-])c1nn(-c2ccccc2)c(-c2ccccc2)c1C(=O)c1ccccc1 | 7.5
52 | O=C(O)c1ccc(NC(=O)c2nn(-c3ccccc3)c(-c3ccccc3)c2/C(=N/O)c2ccccc2)cc1 | 8.5
53 | COc1ccc(NC(=O)c2nn(-c3ccccc3)c(-c3ccccc3)c2C(=O)c2ccccc2)cc1 | 33.3

System: Rattus norvegicus
Experiment: Gastrointestinal toxicity in albino rat assessed as incidence of gastric ulceration at 100 mg/kg, po by histopathological study
Assay type: organism-based, Stomach
Parameters: dose 100 mg/kg, route oral
Details: in vivo
How it was run: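 Gastric sections dewaxed, rehydrated, stained with haematoxylin 5–7 min, differentiated in 1% HCl in 70% alcohol, stained with 1% eosin 10 min, dehydrated, cleared in xylene, mounted and examined by light microscopy.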

Row | Compound | Activity
54 | O=C(c1ccccc1)c1c(C(=O)N2CCN(C(=O)CO[N+](=O)[O-])CC2)nn(-c2ccccc2)c1-c1ccccc1 | Non-toxic
55 | O=C(c1ccccc1)c1c(C(=O)N2CCNCC2)nn(-c2ccccc2)c1-c1ccccc1 | Toxic

System: Rattus norvegicus
Experiment: Gastroprotective activity in albino rat assessed as preventive index at 100 mg/kg, po
Assay type: functional
Details: not given
How it was run: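 Preventive index = (UI of ulcered group − UI of treated group)/UI of ulcered group × 100. UI from lesion scoring (0–5 by erosion length) of stomachs of rats from the paw edema study.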

Row | Compound | PI [%]
56 | O=C(c1ccccc1)c1c(C(=O)N2CCN(C(=O)CO[N+](=O)[O-])CC2)nn(-c2ccccc2)c1-c1ccccc1 | 76.08
